Results published in ChEMBL document CHEMBL1152122, “New lithocholic and chenodeoxycholic piperazinylcarboxamides with antiproliferative and pro-apoptotic effects on human cancer cell lines” (2008).
Calls of active or inactive are those of the source. No cut-off for these calls is given here.

How the values were obtained:
HCT-116 [1] = assay: Cytotoxicity against human HCT116 cells at 50 uM after 24 hrs by neutral red uptake assay; format: functional, cell-based
Method in brief: (§1)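 After 24 h, a single 50 µM dose was given for 24 or 48 h, with DMSO controls. Neutral red uptake for 3 h at 50 µg/mL final, with read-out at OD 570 nm. Viability expressed as % of untreated cells, four wells per line.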

HCT-116 [2] = assay: Cytotoxicity against human HCT116 cells at 50 uM after 48 hrs by neutral red uptake assay; format: functional, cell-based; method in brief: as §1
GBM [3] = assay: Cytotoxicity against human GBM cells at 50 uM after 48 hrs by neutral red uptake assay; format: functional, cell-based; method in brief: as §1
GBM [4] = assay: Cytotoxicity against human GBM cells at 50 uM after 24 hrs by neutral red uptake assay; format: functional, cell-based; method in brief: as §1
KMS-11 [5] = assay: Cytotoxicity against human KMS11 cells at 50 uM after 48 hrs by neutral red uptake assay; format: functional, cell-based; method in brief: as §1
KMS-11 [6] = assay: Cytotoxicity against human KMS11 cells at 50 uM after 24 hrs by neutral red uptake assay; format: functional, cell-based; method in brief: as §1
HCT-116 [7] = assay: Cytotoxicity against human HCT116 cells after 24 hrs by neutral red uptake assay; format: functional; conditions: HCT-116, 24 h, read-out: LD50 (the source's name)
Method in brief: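 Compounds added after 24 h for a 24 h dose-response, with DMSO vehicle controls. Neutral red 50 µg/mL final for 3 h, then fixation, acid-ethanol extraction and OD at 570 nm. LD50 taken from curves; mean ± standard error of ≥3 experiments.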

KMS-11 [8] = assay: Cytotoxicity against human KMS11 cells assessed as [3H]thymidine incorporation at 20 uM after 24 hrs; format: functional, cell-based
Method in brief: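 KMS-11 (multiple myeloma plasma-cell line) in RPMI 1640 with 5% FCS, seeded at 500,000 cells/well in triplicate at 37 °C, 5% CO2. After 24 h, drug or vehicle added in fresh medium. After 24 h, pulsed with 1 μCi/well [3H]thymidine. Cells trypsin/EDTA-detached, harvested onto glass filters, counted by scintillation. Output as % of untreated cells; three independent experiments.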

HCT-116 [9] = assay: Cytotoxicity against human HCT116 cells assessed as morphological changes at 12 uM after 24 hrs by neutral red uptake assay; format: functional, cell-based
Method in brief: (§2)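 Cells in RPMI 1640 with 10% FCS (GBM primary culture, HCT-116) or 5% FCS (KMS-11), 2 mM glutamine, antibiotics, used at 70–80% confluency. Morphology examined alongside neutral red uptake viability.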

KMS-11 [10] = assay: Cytotoxicity against human KMS11 cells assessed as morphological changes at 12 uM after 24 hrs by neutral red uptake assay; format: functional, cell-based; method in brief: as §2
GBM [11] = assay: Cytotoxicity against human GBM cells assessed as morphological changes at 12 uM after 24 hrs by neutral red uptake assay; format: functional, cell-based; method in brief: as §2
KMS-11 [12] = assay: Induction of apoptosis in human KMS11 cells after 24 hrs by PC5-labeled Apo2.7 antibody based flow cytometry; format: functional, cell-based
Method in brief: (§3)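 KMS-11 cells treated 24 h at the stated concentrations, then stained with the phycoerythrin-labeled APO2.7 antibody kit, which detects mitochondrial 7A6 antigen. Analysed by flow cytometry and reported as % APO2.7-positive cells.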

KMS-11 [13] = assay: Induction of apoptosis in human KMS11 cells at 10 uM after 24 hrs by PC5-labeled Apo2.7 antibody based flow cytometry; format: functional; method in brief: as §3
KMS-11 [14] = assay: Induction of apoptosis in human KMS11 cells at 40 uM after 24 hrs by PC5-labeled Apo2.7 antibody based flow cytometry; format: functional; method in brief: as §3
KMS-11 [15] = assay: Induction of apoptosis in human KMS11 cells assessed as fragmentation of nuclei at 20 uM after 24 hrs […]; format: functional
KMS-11 [16] = assay: Induction of apoptosis in human KMS11 cells assessed as fragmentation of nuclei at 10 uM after 24 hrs […]; format: functional
KMS-11 [17] = assay: Induction of apoptosis in human KMS11 cells assessed as Cleavage of PARP-1 after 24 hrs by Western blotting; format: functional, cell-based
Method in brief: (§4)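 KMS-11 cells treated 24 h. 5×10^6 cells lysed 40 min on ice (10 mM Tris pH 7.6, 150 mM NaCl, 5 mM EDTA, 1% Triton X-100, PMSF, aprotinin), cleared at 10,000 g. Equal BCA-quantified protein run on reducing SDS-PAGE and transferred to PVDF. Primary antibodies (PARP-1, Mcl-1, IκBα, phospho-IκBα) overnight at 4 °C, then HRP secondary 30 min, chemiluminescent detection.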

KMS-11 [18] = assay: Induction of apoptosis in human KMS11 cells assessed as hyperphosphorylation of IkappaB after 24 hrs by Western blotting; format: functional, cell-based; method in brief: as §4
KMS-11 [19] = assay: Induction of apoptosis in human KMS11 cells assessed as DNA fragmentation at 5 uM after 24 hrs by Hoechst staining; format: functional, cell-based
Method in brief: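 KMS-11 cells on glass coverslips fixed in 2% formaldehyde 10 min and stained with Hoechst 33342 (1 µg/mL in PBS, 5 min). Nuclei viewed by epifluorescence microscopy under 350 nm excitation.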

KMS-11 [20] = assay: Induction of apoptosis in human KMS11 cells assessed as Cleavage of Mcl-1 after 24 hrs by Western blotting; format: functional, cell-based; method in brief: as §4

## c1cnc(N2CCNCC2)nc1
HCT-116 [1]
  Activity: inactive
HCT-116 [2]
  Activity: inactive
GBM [3]
  Activity: inactive
GBM [4]
  Activity: inactive
KMS-11 [5]
  Activity: inactive
KMS-11 [6]
  Activity: inactive

## c1ccc(N2CCNCC2)nc1
HCT-116 [1]
  Activity: inactive
HCT-116 [2]
  Activity: inactive
GBM [3]
  Activity: inactive
GBM [4]
  Activity: inactive
KMS-11 [5]
  Activity: inactive
KMS-11 [6]
  Activity: inactive

## C[C@H](CCC(=O)O)[C@H]1CC[C@H]2[C@@H]3CC[C@@H]4C[C@H](O)CC[C@]4(C)[C@H]3CC[C@]12C [LITHOCHOLIC ACID]
HCT-116 [1]
  Activity: inactive
HCT-116 [2]
  Activity: inactive
GBM [3]
  Activity: inactive
GBM [4]
  Activity: inactive
HCT-116 [7]
  CC50: > 50 µM
KMS-11 [5]
  Activity: inactive
KMS-11 [6]
  Activity: inactive

## C[C@H](CCC(=O)N1CCN(C/C=C/c2ccccc2)CC1)[C@H]1CC[C@H]2[C@@H]3CC[C@@H]4C[C@H](O)CC[C@]4(C)[C@H]3CC[C@]12C
HCT-116 [1]
  Activity: inactive
HCT-116 [2]
  Activity: inactive
GBM [3]
  Activity: inactive
GBM [4]
  Activity: inactive
HCT-116 [7]
  CC50: > 50 µM
KMS-11 [5]
  Activity: inactive
KMS-11 [6]
  Activity: inactive

## C[C@H](CCC(=O)N1CCN(c2ncccn2)CC1)[C@H]1CC[C@H]2[C@@H]3CC[C@@H]4C[C@H](O)CC[C@]4(C)[C@H]3CC[C@]12C
HCT-116 [7]
  CC50: 50 µM

## C(=C\c1ccccc1)/CN1CCNCC1
HCT-116 [1]
  Activity: inactive
HCT-116 [2]
  Activity: inactive
GBM [3]
  Activity: inactive
GBM [4]
  Activity: inactive
KMS-11 [5]
  Activity: inactive
KMS-11 [6]
  Activity: inactive

## C[C@H](CCC(=O)N1CCN(c2ccccn2)CC1)[C@H]1CC[C@H]2[C@@H]3CC[C@@H]4C[C@H](O)CC[C@]4(C)[C@H]3CC[C@]12C
HCT-116 [7]
  CC50: 50 µM

## C[C@H](CCC(=O)N1CCN(c2ncccn2)CC1)[C@H]1CC[C@H]2[C@@H]3[C@H](O)C[C@@H]4C[C@H](O)CC[C@]4(C)[C@H]3CC[C@]12C
HCT-116 [7]
  CC50: 30 µM

## C[C@H](CCC(=O)N1CCN(c2ccccn2)CC1)[C@H]1CC[C@H]2[C@@H]3[C@H](O)C[C@@H]4C[C@H](O)CC[C@]4(C)[C@H]3CC[C@]12C
HCT-116 [1]
  Activity: inactive
HCT-116 [2]
  Activity: inactive
GBM [3]
  Activity: inactive
GBM [4]
  Activity: inactive
HCT-116 [7]
  CC50: > 50 µM
KMS-11 [5]
  Activity: inactive
KMS-11 [6]
  Activity: inactive

## C[C@H](CCC(=O)O)[C@H]1CC[C@H]2[C@@H]3[C@H](O)C[C@@H]4C[C@H](O)CC[C@]4(C)[C@H]3CC[C@]12C [CHENODIOL]
HCT-116 [1]
  Activity: inactive
HCT-116 [2]
  Activity: inactive
GBM [3]
  Activity: inactive
GBM [4]
  Activity: inactive
HCT-116 [7]
  CC50: > 50 µM
KMS-11 [5]
  Activity: inactive
KMS-11 [6]
  Activity: inactive

## C[C@H](CCC(=O)N1CCN(C/C=C/c2ccccc2)CC1)[C@H]1CC[C@H]2[C@@H]3[C@H](O)C[C@@H]4C[C@H](O)CC[C@]4(C)[C@H]3CC[C@]12C
KMS-11 [8]
  Activity: Active
HCT-116 [9]
  Activity: Active
KMS-11 [10]
  Activity: Active
GBM [11]
  Activity: Active
HCT-116 [1]
  Activity: Active
KMS-11 [12]
  Activity: Dose-dependent effect
GBM [4]
  Activity: Active
KMS-11 [13]
  Activity: 37%
KMS-11 [14]
  Activity: 86%
KMS-11 [15]
  Activity: 61%
HCT-116 [7]
  CC50: 18.5 µM
KMS-11 [16]
  Activity: 5%
KMS-11 [17]
  Activity: Active
KMS-11 [18]
  Activity: Active
KMS-11 [19]
  Activity: Active
KMS-11 [20]
  Activity: Active
KMS-11 [6]
  Activity: Active
